Data set [1] in a line: Solubility in phosphate-buffered saline (PBS) at pH 7.1. Format: physicochemical.
Data set [2] relates to L1210. The experiment in a line: Antiproliferative activity of compound expressed as concentration that inhibits 50% of growth of L1210 leukemic cell suspension from 24 to 48 hr after compound addition. The class given is functional, cell-based. Particulars: Mus musculus. Put shortly: (§1)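 Cells grown in RPMI 1640 with L-glutamine, 10% defined equine serum, 2% Mopes-Hepes buffer (pH 7.40), penicillin and streptomycin. Tested in log phase (0.5 × 10^5–2 × 10^6 cells/mL), in duplicate. Compound given as 10-µL DMSO stock (one ester in ethanol), with solvent-spiked controls.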

Data set [3] has as its system L1210. Kind of data set: Percent viability against L1210 leukemic cells 48 hr after compound addition at 100 uM concentration. Format: functional, Mus musculus. The procedure, abridged: (§2)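 Leukemia cells in RPMI 1640 with 10% defined equine serum and Mopes-Hepes buffer (pH 7.40). Compound added from DMSO stock. Viable cells scored by trypan blue exclusion 48 h after compound addition.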

Data set [4] concerns L1210. Kind of data set: Percent viability against L1210 leukemic cells at 0 uM. Format: functional, Mus musculus.
The test system of data set [5] is L1210. Kind of data set: Percent viability against L1210 leukemic cells at 100 uM. Format: functional, Mus musculus.
Data set [6] relates to L1210. Kind of data set: Percent viability against L1210 leukemic cells at 200 uM. Format: functional, Mus musculus.
In data set [7] the test system is L1210. The experiment in a line: Percent viability against L1210 leukemic cells at 25 uM. Format: functional, Mus musculus.
The test system of data set [8] is L1210. Kind of data set: Percent viability against L1210 leukemic cells at 50 uM. Format: functional, Mus musculus.
Data set [9] concerns L1210. Kind of data set: Percent of control growth in L1210 cells by addition of 25 uM compound as […] chelate (FeCl3). Format: functional, Mus musculus. The procedure, abridged: (§3)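 In L1210 iron-reversal runs, FeCl3 aqueous stock was premixed 1:1 molar with chelator stock until an intense purple colour developed, then added to the cells. Growth was compared with chelator alone, FeCl3 alone and DMSO alone. Cells were counted electronically and growth read 48 h after ligand addition as % of control ± SE.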

Data set [10] concerns L1210. Kind of data set: Percent of control growth in L1210 cells by addition of 25 uM of iron-free compound. The class given is functional, Mus musculus. The procedure, abridged: as §3
Data set [11] has as its system P388. The experiment in a line: Percent viability against P388 leukemic cells 48 hr after compound addition at 100 uM concentration. The class given is functional, Mus musculus. The procedure, abridged: as §2
Data set [12] is described as follows: Partition ratio in 1-octanol / phosphate-buffered saline system. The class given is physicochemical. Particulars: buffer. The procedure, abridged:
(§4)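 Compound film was left by evaporating an alcohol solution under nitrogen. 5 mL each of 1-octanol and PBS (pH 7.1) were added, sealed under nitrogen and agitated 3 h at 27 °C. Each layer was measured by absorbance at 247 nm against Beer's plots (1.25–10 or 3.25–50 μM).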

Data set [13] concerns P388. Kind of data set: Antiproliferative activity of compound expressed as concentration that inhibits 50% of growth of P388 leukemic cell suspension from 24 to 48 hr after compound addition. Format: functional, cell-based. Particulars: Mus musculus. Put shortly:
as §1

In data set [14] the test system is L1210. The experiment in a line: Percent viability against L1210 leukemic cells 48 hr after compound addition at 35 uM concentration. Format: functional, Mus musculus. Put shortly:
as §2

Data set [15] deals with L1210. The experiment in a line: Percent of control growth in L1210 cells by addition of 5 uM compound as iron(II) chelate (FeCl3). Particulars: in the assay text read “iron(III) chelate” for “iron(II) chelate”. Format: functional, Mus musculus. Put shortly:
as §3

Data set [16] deals with L1210. The experiment in a line: Percent of control growth in L1210 cells by addition of 5 uM of iron-free compound. Format: functional, Mus musculus. Put shortly: as §3
Data set [17] concerns P388. The experiment in a line: Percent viability against P388 leukemic cells 48 hr after compound addition at 25 uM concentration. The class given is functional, Mus musculus. Put shortly: as §2
Data set [18] can be described thus: Partition ratio in 1-octanol / phosphate-buffered saline system. The conditions noted are these: buffer. Format: physicochemical. The procedure, abridged:
as §4

The subject of another data set is V79 (Cricetulus griseus). Kind of data set: Tritiated thymidine uptake is estimated after incubation of 120 min with compound(50 uM) and the radiolabel.
Data set [19] concerns L1210. Kind of data set: Percent viability against L1210 leukemic cells 48 hr after compound addition at 100 uM. The class given is functional, Mus musculus. Put shortly: as §2
Data set [20] relates to L1210. The experiment in a line: Percent of control growth in L1210 cells by addition of 100 uM compound as […] chelate (FeCl3). The class given is functional, Mus musculus. Put shortly: as §3
In data set [21] the test system is L1210. The experiment in a line: Percent of control growth in L1210 cells by addition of 100 uM of iron-free compound. The class given is functional, Mus musculus. Put shortly: as §3
Data set [22] relates to P388. Kind of data set: Percent viability against P388 leukemic cells 48 hr after compound addition at 100 uM. Format: functional, Mus musculus. The procedure, abridged: as §2
Data set [23] deals with L1210. The experiment in a line: Antiproliferative activity, concentration that inhibits 50% of growth of L1210 leukemic cell suspension from 24 to 48 hr after compound addition. The class given is functional, cell-based. Particulars: Mus musculus. Put shortly:
as §1

For data set [24], the system named is P388. The experiment in a line: Antiproliferative activity of compound expressed as concentration that inhibits 50% of growth of P388 leukemic cell suspension from 24 to 48 hr after compound addition; ND= Not defined. Format: functional, cell-based, Mus musculus. Put shortly:
as §1

Data set [25] has as its system P388. Kind of data set: Percent viability against P388 leukemic cells 48 hr after compound addition at 100 uM concentration; ND= Not defined. The class given is functional, cell-based. Particulars: Mus musculus. Put shortly:
as §2

The subject of data set [26] is L1210. Kind of data set: Antiproliferative activity of compound expressed as concentration that inhibits 50% of growth of L1210 leukemic cell suspension from 24 to 48 h after compound addition. Particulars: Mus musculus. The class given is functional, cell-based. The procedure, abridged: as §1

pIC50: −log10 of the molar value. Converted amounts (≈) assume the structure as drawn.

The compound `CC(=O)N(CCCCNC(=O)C1CSC(c2ccccc2O)=N1)CCCCNC(=O)C1CSC(c2ccccc2O)=N1` (centres undefined) returned a solubility in data set [1] of 10 µM (≈ 6.12 µg/mL). For the same compound, the pIC50 in the data set on L1210 [2] is 4.68; with P388 [13], 4.92. The Viability in the data set with L1210 [3] turned out to be 95%; in the data set on L1210 [4], 99%; with L1210 [5], 40%; with L1210 [6], 27%; in the data set with L1210 [7] it was 92%; in the data set on L1210 [8], 100%. The Viability with P388 [11] is on record as 85%. Further, the Control of growth in the data set on L1210 [9] amounted to 68%; in the data set with L1210 [10], 29%. Moreover, in [12], the Ratio is given as greater than 7.
Take `NC(=O)NO` [HYDROXYUREA]: the pIC50 was 4.07 in the data set on L1210 [2] and 4.49 in the data set with P388 [13]. Also, the Viability came to 97% in the data set on L1210 [3] and 96% in the data set with P388 [11].
In [1], `O=C(NCCCCN(CCCCNC(=O)C1CSC(c2ccccc2O)=N1)Cc1ccccc1)C1CSC(c2ccccc2O)=N1` (centres undefined) gave a solubility of 15 µM (≈ 9.9 µg/mL). In addition, the figures for the pIC50 in the data set with L1210 [2] and in the data set with P388 [13] were 5.52 and 6.00, respectively. Further, the Viability in the data set with L1210 [14] amounted to 6%; in the data set on L1210 [4], 87%; in the data set on L1210 [8], 0%; with P388 [17] it was 15%. Also, the Control of growth in the data set with L1210 [15] is given as 21%; with L1210 [16], 22%. In addition, the Ratio in data set [18] is 0.96. In the data set on V79 (Cricetulus griseus), the Control was 48%.
In the case of `COC(=O)C1CSC(c2ccccc2O)=N1` (centres undefined), the solubility in [1] worked out at 50 µM (≈ 11.9 µg/mL). The pIC50 with L1210 [2] was 4.85; in the data set on P388 [13] it was 4.74. The Viability in the data set on L1210 [19] was 87%; in the data set on L1210 [4] it was 99%; in the data set with L1210 [5] it was 46%; in the data set on L1210 [6], 42%; in the data set on L1210 [8], 36%; in the data set on P388 [22] it was 85%. The Control of growth with L1210 [20] turned out to be 98%; with L1210 [21], 4%. For the same compound, the Ratio in data set [18] was 11.75.
As for `CCOC(=N)c1ccccc1O`, in the data set with L1210 [23], the pIC50 was less than 3.70. The Viability with L1210 [3] is greater than 99%; with P388 [25] it was “Not defined”. Also, the IC50 entry in the data set on P388 [24] is on record as “Not defined”.
In turn, `O=C(O)C1CSC(c2ccccc2O)=N1` (centres undefined) registered a solubility in data set [1] of 75 µM (≈ 16.7 µg/mL). The Viability in the data set with L1210 [19] is 92%; in the data set on L1210 [4], 94%; in the data set on L1210 [5], 54%; in the data set with L1210 [6], 42%; in the data set with L1210 [8], 81%; in the data set on P388 [22] it was 77%. The pIC50 was 4.60 in the data set on L1210 [26] and 4.77 in the data set on P388 [13]. Moreover, in data set [12], the Ratio is 0.03.

Values taken from ChEMBL document CHEMBL1124457, “In vitro antiproliferative activity of 4-substituted 2-(2-hydroxyphenyl)thiazolines on murine leukemia cells” (J Med Chem, 1989).
